Source: ChEMBL document CHEMBL3414437, “Synthesis of CDDO-amino acid-nitric oxide donor trihybrids as potential antitumor agents against both drug-sensitive and drug-resistant colon cancer” (J Med Chem, 2015)
Activity calls are given as the source filed them. The calls are words filed in the database; no cut-off is given here.

Assays:
Mus musculus [1] = assay: Toxicity in nude BALB/c mouse xenografted with FU-resistant human HCT8 cells assessed as abnormal size changes in lung at 59.4 umol/kg administered as via oral gavage daily for 21 days; type: organism-based, HCT-8; settings: in vivo, 504 h
Method in brief: (§1)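 Male BALB/c nude mice aged 6-8 weeks, implanted s.c. in the right flank with HCT-8/5-FU cells (2 × 10^6). Once tumors reached 180-200 mm3 (days 9-11), randomized to daily gavage for 21 days in cremophor-EL/DMSO/PBS (1:1:8), 0.2 mL. At the end, liver, kidney, lung and heart checked for size, colour and weight. n = 8 per group.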

Mus musculus [2] = assay: Toxicity in nude BALB/c mouse xenografted with FU-resistant human HCT8 cells assessed as abnormal weight changes in lung at 59.4 umol/kg administered as via oral gavage daily for 21 days; type: organism-based, HCT-8; settings: in vivo, 504 h
Method in brief: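 Male BALB/c nude mice, 6-8 weeks old, inoculated s.c. in right flank with HCT-8/5-FU cells (2 × 10^6/mouse). Once tumors reached 180-200 mm3 (9-11 days post-implantation), mice were randomized and dosed by gavage daily for 21 consecutive days in cremophor-EL/DMSO/PBS (1:1:8) (vehicle alone 0.2 mL). Body weights recorded on day 1 and day 21. Organ size, color and weights were inspected for liver, kidney, lung and heart. n = 8 per group; mean ± SD.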

HCT-8 [3] = assay: (§2) Antiproliferative activity against human HCT8 cells assessed as inhibition of cell proliferation at 1 uM after 72 hrs by MTT assay; type: functional
Method in brief: (§3)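 Cells grown in DMEM with 10% FBS and exposed to compound at 1 µM for 72 h. Proliferation measured by MTT at 570 nm and expressed as % inhibition versus untreated cells. Mean ± SD of three independent experiments.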

[4] = molecular target: Signal transducer and activator of transcription 3 (Homo sapiens) (UniProt P40763); assay: Inhibition of STAT3 protein phosphorylation in human HCT8 cells at 1 uM incubated for 24 hrs by Western blotting method; type: cell-based; settings: HCT-8
Method in brief: (§4)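 Cells (1 x 10^6) grown 24 h in 6 cm dishes, then exposed in duplicate for 24 h to 0.25, 0.5 or 1 µM compound, with or without PTIO. Lysates (20 µg/lane) were run on 7.5% SDS-PAGE, blotted to PVDF and blocked in 5% milk. HRP secondaries with ECL detection; bands quantified by densitometry against β-actin or GAPDH. Three separate experiments, mean ± SD.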

HCT-8 [5] = assay: Inhibition of ERK protein phosphorylation in FU-resistant human HCT8 cells at 1 uM incubated for 24 hrs by Western blotting method; type: cell-based; method in brief: as §4
HCT-8 [6] = assay: Inhibition of P-gp protein expression in FU-resistant human HCT8 cells at 1 uM incubated for 24 hrs by Western blotting method; type: functional, cell-based; method in brief: as §4
HCT-8 [7] = assay: Inhibition of MRP1 protein expression in FU-resistant human HCT8 cells at 1 uM incubated for 24 hrs by Western blotting method; type: functional, cell-based; method in brief: as §4
Mus musculus [8] = assay: Toxicity in nude BALB/c mouse xenografted with FU-resistant human HCT8 cells assessed as abnormal color changes in lung at 59.4 umol/kg administered as via oral gavage daily for 21 days; type: organism-based, HCT-8; settings: in vivo, 504 h; method in brief: as §1
Mus musculus [9] = assay: Toxicity in nude BALB/c mouse xenografted with FU-resistant human HCT8 cells assessed as abnormal color changes in heart at 59.4 umol/kg administered as via oral gavage daily for 21 days; type: organism-based, HCT-8; settings: in vivo, 504 h; method in brief: as §1
[10] = as §2; type: functional; settings: HCT-8, 72 h, read-out: GI; method in brief: as §3
HCT-8 [11] = assay: Induction of nitric oxide release in human HCT8 cells at 100 uM incubated for 150 mins by Griess assay; type: functional, cell-based
Method in brief: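 Cells (1 × 10^6/well) treated in triplicate with compound at 100 µM for 150 min. Lysates mixed with Griess reagent for 10 min at 37 °C and read at 540 nm. Nitrite quantified from a sodium nitrite standard curve; 0.4% DMSO-treated cells served as background. Mean ± SD of three experiments.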

HCT-8 [12] = assay: Antiproliferative activity against 5-FU resistant human HCT8 cells assessed as inhibition of cell proliferation at 0.25 uM dosed 1 hr after NO scavenger carboxy-PTIO treatment and measured after 24 hrs by MTT assay; type: functional
HCT-8 [13] = assay: Antiproliferative activity against 5-FU resistant human HCT8 cells assessed as inhibition of cell proliferation at 0.125 to 0.5 uM incubated for 72 hrs after 24 hrs of pre-treatment with 0.75 uM and 1 .5 uM pepT1 substrate Gly-Sar by MTT assay; type: functional, cell-based
Method in brief: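 Cells pretreated with or without Gly-Sar (0.75 or 1.5 µM) for 24 h, then given a range of compound concentrations for 72 h. Proliferation inhibition measured by MTT.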

[14] = molecular target: RAC-alpha serine/threonine-protein kinase (Homo sapiens) (UniProt P31749); assay: Inhibition of AKT protein phosphorylation in FU-resistant human HCT8 cells at 0.25 to 1 uM incubated for 24 hrs by Western blotting method; type: cell-based; settings: HCT-8; method in brief: as §4
HCT-8 [15] = assay: Inhibition of MRP1 protein expression in FU-resistant human HCT8 cells at 0.25 to 1 uM incubated for 24 hrs by Western blotting method; type: functional, cell-based; method in brief: as §4
HCT-8 [16] = assay: Inhibition of BCRP protein expression in FU-resistant human HCT8 cells at 0.25 to 1 uM incubated for 24 hrs by Western blotting method; type: functional, cell-based; method in brief: as §4
Mus musculus [17] = assay: Toxicity in ICR mouse assessed as abnormality in drinking behavior at 0.60 x 10^3 to 2.38 x 10^3 umol/kg administered as single dose via oral gavage measured up to 14 days post treatment; type: organism-based; settings: in vivo, 336 h
Method in brief: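 Adult ICR mice of either sex were randomised and given a single oral gavage dose of 500, 1000, 1500 or 2000 mg/kg in cremophor-EL/DMSO/PBS (1:1:8). Survival, behaviour, water and food intake, body weight and activity were monitored for up to 14 days. Body weights were taken on days 0, 7 and 14.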

Mus musculus [18] = assay: Toxicity in male ICR mouse assessed as body weight level at 2.38 x 10^3 umol/kg administered as single dose via oral gavage measured on day 7 post treatment (reference value: 19.8 +/- 0.92 g); type: organism-based; settings: in vivo
[19] = Antitumor activity against FU-resistant human HCT8 cells xenografted in nude BALB/c mouse assessed as reduction in tumor weight at 17.8 umol/kg administered as via oral gavage daily for 21 days; type: functional; settings: HCT-8, po, 504 h
Method in brief: (§5)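 Male BALB/c nude mice, 6–8 weeks old, inoculated s.c. in the right flank with HCT-8/5-FU cells (2 × 10^6). Once tumors reached 180–200 mm3 (days 9–11), mice were randomized (n = 8) to daily oral gavage for 21 days in cremophor-EL/DMSO/PBS (1:1:8). Tumor volume = W2(L/2), caliper-measured every other day, blinded; tumors weighed at end.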

[20] = Antitumor activity against FU-resistant human HCT8 cells xenografted in nude BALB/c mouse assessed as reduction in tumor weight at 35.7 umol/kg administered as via oral gavage daily for 21 days; type: functional; settings: HCT-8, po, 504 h; method in brief: as §5
Mus musculus [21] = assay: Toxicity in nude BALB/c mouse xenografted with FU-resistant human HCT8 cells assessed as abnormal size changes in kidney at 17.8 to 35.7 umol/kg administered as via oral gavage daily for 21 days; type: organism-based, HCT-8; settings: in vivo, 504 h; method in brief: as §1
Mus musculus [22] = assay: Toxicity in nude BALB/c mouse xenografted with FU-resistant human HCT8 cells assessed as abnormal size changes in lung at 17.8 to 35.7 umol/kg administered as via oral gavage daily for 21 days; type: organism-based, HCT-8; settings: in vivo, 504 h; method in brief: as §1

Sequence of RAC-alpha serine/threonine-protein kinase (Homo sapiens) (P31749 whole entry): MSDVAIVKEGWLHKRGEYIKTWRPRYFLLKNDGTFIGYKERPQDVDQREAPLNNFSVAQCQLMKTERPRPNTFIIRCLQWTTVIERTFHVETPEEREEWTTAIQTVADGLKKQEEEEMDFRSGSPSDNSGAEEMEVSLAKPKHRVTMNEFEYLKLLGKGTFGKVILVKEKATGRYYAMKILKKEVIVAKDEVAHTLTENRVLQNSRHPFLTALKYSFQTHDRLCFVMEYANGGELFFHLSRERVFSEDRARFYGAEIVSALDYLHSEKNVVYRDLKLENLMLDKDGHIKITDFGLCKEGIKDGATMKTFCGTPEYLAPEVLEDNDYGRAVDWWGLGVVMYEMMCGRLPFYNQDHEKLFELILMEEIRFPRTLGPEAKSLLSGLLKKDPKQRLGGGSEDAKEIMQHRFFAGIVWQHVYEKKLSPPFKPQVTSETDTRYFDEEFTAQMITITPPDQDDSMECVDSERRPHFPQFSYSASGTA
Sequence of Signal transducer and activator of transcription 3 (Homo sapiens) (P40763 whole entry): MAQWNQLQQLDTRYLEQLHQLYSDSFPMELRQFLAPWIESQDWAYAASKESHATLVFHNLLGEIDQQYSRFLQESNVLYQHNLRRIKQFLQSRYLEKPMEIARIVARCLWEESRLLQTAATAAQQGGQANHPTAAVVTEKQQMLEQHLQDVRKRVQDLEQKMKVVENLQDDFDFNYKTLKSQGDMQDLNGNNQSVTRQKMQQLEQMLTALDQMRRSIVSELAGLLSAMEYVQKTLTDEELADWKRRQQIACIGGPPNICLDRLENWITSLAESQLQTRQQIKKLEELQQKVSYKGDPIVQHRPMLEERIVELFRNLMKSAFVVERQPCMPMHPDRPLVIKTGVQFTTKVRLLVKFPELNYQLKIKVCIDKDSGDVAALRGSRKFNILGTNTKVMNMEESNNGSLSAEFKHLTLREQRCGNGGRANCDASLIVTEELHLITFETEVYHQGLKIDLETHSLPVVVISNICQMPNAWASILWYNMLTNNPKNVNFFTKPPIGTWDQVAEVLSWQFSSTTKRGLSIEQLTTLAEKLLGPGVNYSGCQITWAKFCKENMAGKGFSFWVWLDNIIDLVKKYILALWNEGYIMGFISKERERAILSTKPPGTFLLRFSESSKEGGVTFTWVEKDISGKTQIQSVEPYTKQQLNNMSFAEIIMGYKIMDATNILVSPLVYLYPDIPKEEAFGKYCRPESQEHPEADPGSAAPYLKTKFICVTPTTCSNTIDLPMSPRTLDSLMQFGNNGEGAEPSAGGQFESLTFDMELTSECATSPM

## COC(=O)[C@]12CCC(C)(C)C[C@H]1[C@H]1C(=O)C=C3[C@@]4(C)C=C(C#N)C(=O)C(C)(C)[C@@H]4CC[C@@]3(C)[C@]1(C)CC2 [BARDOXOLONE METHYL]
Mus musculus [1]
  Activity: Non-toxic
Mus musculus [2]
  Activity: Non-toxic
HCT-8 [3]
  growth inhibition (GI): Active
[4]
  inhibition: Active
HCT-8 [5]
  inhibition: Active
HCT-8 [6]
  inhibition: inactive
HCT-8 [7]
  inhibition: inactive
Mus musculus [8]
  Activity: Non-toxic
Mus musculus [9]
  Activity: Non-toxic

## CC1(C)CC[C@]2(C(=O)NCC(=O)OCC#CCOc3no[n+]([O-])c3S(=O)(=O)c3ccccc3)CC[C@]3(C)[C@H](C(=O)C=C4[C@@]5(C)C=C(C#N)C(=O)C(C)(C)[C@@H]5CC[C@]43C)[C@@H]2C1
[10]
  inhibition of growth at 1 µM: > 90%
HCT-8 [11]
  Activity: Active
HCT-8 [12]
  inhibition: inactive
HCT-8 [13]
  inhibition: inactive
[14]
  inhibition: Dose-dependent effect
HCT-8 [15]
  inhibition: Dose-dependent effect
HCT-8 [16]
  inhibition: Dose-dependent effect
Mus musculus [17]
  Activity: Non-toxic
Mus musculus [18]
  Activity: 26.7 g
[19]
  inhibition in vivo at 17.8 µmol/kg: 49.2%
[20]
  inhibition in vivo at 35.7 µmol/kg: 60.8%
Mus musculus [21]
  Activity: Non-toxic
Mus musculus [22]
  Activity: Non-toxic
